Screening data from PubChem BioAssay.
Shown are actives, neighbours in structure and some others; about 3.9% of the full set was active somewhere.
FLuc act counter – affects firefly luciferase, flagging false hits in luciferase stimulation screens. ATPlite luciferase biochemical, luminescence, 10 min; 0 = ATP-free wells, 1 = DMSO control. activation factor at 10 µM. 200,000 tested, under 10 active. AID 1027;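 active = luciferase activation factor, scaled between plate controls, of at least 2 with compound at 10 µM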
Target sequence (P08659 whole entry, looked up): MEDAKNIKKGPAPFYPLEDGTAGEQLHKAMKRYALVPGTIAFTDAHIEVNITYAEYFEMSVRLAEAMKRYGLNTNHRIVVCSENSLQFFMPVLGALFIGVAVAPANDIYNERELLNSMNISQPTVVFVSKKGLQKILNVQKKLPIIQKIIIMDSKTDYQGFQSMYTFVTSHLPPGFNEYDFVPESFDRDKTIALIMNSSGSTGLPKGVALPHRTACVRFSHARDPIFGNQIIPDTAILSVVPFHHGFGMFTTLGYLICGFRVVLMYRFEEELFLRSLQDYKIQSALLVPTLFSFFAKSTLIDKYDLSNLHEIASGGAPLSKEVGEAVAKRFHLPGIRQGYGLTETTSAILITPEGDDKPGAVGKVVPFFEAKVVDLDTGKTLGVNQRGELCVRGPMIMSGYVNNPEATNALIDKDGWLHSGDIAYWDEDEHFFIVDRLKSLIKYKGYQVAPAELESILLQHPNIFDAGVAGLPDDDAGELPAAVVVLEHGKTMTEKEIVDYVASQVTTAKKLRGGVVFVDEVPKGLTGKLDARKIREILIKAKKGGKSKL
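Assay system: Luciferase/luciferin detection reagent, cell-free biochemical luciferase assay / Read-out: luciferase activation / Benchmarks: No-ATP low control, compound-free enzyme-plus-ATP high control / Medium: PBS buffer for ATP / Detection: luminescence measurement of luciferase light output / Schedule: 10 min at ambient temperature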
FLuc inh counter – Photinus pyralis luciferase inhibition counter-screen; P08659; ATPLite firefly luciferase biochemical luminescence, 10 min; inhibition, % at 10 µM; hit rate 1.5% among 200,000;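 active = inhibition above about 50% when tested at 10 µM, limit read from the data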
APP 5'UTR act – activates APP 5'UTR luciferase reporter; SH-SY5Y APP 5'UTR luciferase reporter, luminescence; zero percent = DMSO vehicle wells; activation, % at 2 µM; hit rate 1% among 190,000;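 active = activation above a set limit, based on mean plus 3 SD of controls, cut at about 140% in these data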
STAT1 act – increases IFN-gamma driven STAT1 reporter signal | NIH 3T3 STAT1-luciferase reporter, luminescence; 100% = IFN-gamma alone, no compound | activation (% of control), % at 5.5 µM | hit rate 2.6% among 200,000 | AID 932;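 active = activation above the screen-wide mean activation plus 3 SD, cut at about 130% in these data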;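 note: raw ratio to IFN-gamma control signal so 100% means no change and 0% no light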
Rad51 HR inh – blocks human Rad51 in homologous recombination; hit rate 0.085% among 200,000; AID 1385; Q06609; hRad51 DNA strand exchange, fluorescence dequenching; inhibition, % at 10 µM;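 active = inhibition above 40% at the single screening dose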;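 note: 0% = DMSO control wells and 100% = blanks with heterologous ssDNA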
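Test system: preformed human Rad51 ssDNA filaments; also added: Donor/quencher-labelled 47-bp dsDNA substrate; doses: 10 µM final, single point; times: 37 °C 15-min filament assembly, 30-min compound preincubation, 15-min exchange; detection: FRET fluorescence dequenching, excitation 485 nm, emission 520 nm; read-out basis: Fluorescence-based percent inhibition, control- and blank-normalised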
NF-kB expr up – raises NF-kB expression in human neuronal cells. hit rate 1.6% among 190,000. NF-kB reporter expression; stronger effect = higher value. fold change at 12.5 µM. AID 1239; in the data active = fold change above about 3.3
Active calls of the source: *; i = inactive; nt = not tested or not shown.

SMILES	FLuc act counter	FLuc inh counter	APP 5'UTR act	STAT1 act	Rad51 HR inh	NF-kB expr up
Cc1ccc2nc(Cl)c(C3CC(c4cccs4)=NN3S(C)(=O)=O)cc2c1 (centres undefined)	0.9	6.5	-22.3	92.7	7.7	1.37
CCc1c(C)nc2cc(-c3ccc(OC)cc3)[nH]n2c1=O	0.6	37.3	111.9	129.9*	-24.9	2.26
CCC(=O)Oc1ccc(NC(=O)c2ccco2)cc1	0.4	60.9*	14.3	99.0	12.1	1.32
CCc1nnc(NC(=O)c2ccc(-c3ccc([N+](=O)[O-])cc3Cl)o2)s1	1.1	-8.6	-21.1	98.2	7.5	1.13
CCOC(=O)c1cc(-c2ccc(F)cc2)n(CCC(=O)NC2CCN(Cc3ccccc3)CC2)c1C	1	-2.8	9.7	110.0	-0.8	3.68*
O=C(Nc1ccc2nccnc2c1)c1cnccn1	1	4.6	-0.2	112.6	5.4	1.57
CC(C)(C)OC(=O)N[C@@H](Cc1ccccc1)[C@H](O)c1ccco1	nt	nt	nt	nt	2.6	nt
CCCSc1nnc(Nc2ccccc2C)s1	0.9	5.1	49.6	129.4*	-5.6	2.15
S=C(NCc1ccc2c(c1)OCO2)Nc1ccc(-c2nc3ccccc3[nH]2)cc1	0.9	7.8	3.1	97.2	23.3	1.12
O=C1CN(C(=O)c2ccc(Cl)c(S(=O)(=O)N3CCc4ccccc43)c2)c2ccccc2N1	nt	nt	nt	nt	14.3	nt
CC(C)n1nnnc1SCC(=O)c1ccc2c(c1)OCCO2	0.8	20.2	155.5*	112.2	4.7	2.21
Cc1ccc2nc3ccc(N4CCCC4)nn3c(=O)c2c1	0.7	28.1	100.2	133.5*	-6.6	1.69
COc1cccc(CNc2cnc3ccccc3c2)c1O	0.9	12.5	93.3	95.3	-0.2	7.56*
CCCCN=CC1=C(O)CC(c2ccccc2)CC1=O (centres undefined)	1	-4.1	-3.0	99.0	7.1	1.24
CC(C)c1ccc(/C=N\NC(=O)c2ccc(Cn3cccn3)o2)cc1	0.3	71.6*	33.5	106.6	nt	1.2
O=Nc1ccc(NOC(=O)c2ccccc2Br)cc1	0.2	76.8*	6.4	109.4	4.5	1.7
COc1cc(CNC(=O)c2cccc(COc3ccc(Cl)cc3)c2)cc(OC)c1	1	-2.0	138.9*	107.2	2.8	1.86
O=C(O)c1cccc(N/N=C/c2cc(Br)cc(Br)c2O)c1	1	2.9	130.3	130.8*	1.6	1.8
Clc1ccc(-c2nnc(C3CCCCC3)o2)cc1	0.9	7.8	-23.4	114.5	-1.5	1.99
O=C(Nc1ccc(N2CCN(C(=O)c3ccccc3)CC2)c(Cl)c1)c1ccco1	1.1	-5.4	-1.8	93.6	1.5	0.56
C/C(=N\Nc1ccc(F)cc1F)c1cccs1	1	-1.7	12.1	129.0*	9.1	1.44
C=CCc1cc(Cl)ccc1OC(=O)Nc1cccc(Cl)c1	nt	nt	nt	nt	15.9	nt
O=[N+]([O-])c1ccc2c(c1)nc1n2CCCCC1	1	-2.8	14.3	126.0	-9.2	0.87
Nc1nc(CSC(=S)N2CCCCC2)nc(Nc2ccccc2)n1	1	1.3	53.3	136.4*	-4.9	1.88
c1ccc(-c2nnc3ccc(N4CCCC4)nn23)cc1	1	-3.3	3.6	108.3	-0.3	1.51
SMILES	FLuc act counter	FLuc inh counter	APP 5'UTR act	STAT1 act	Rad51 HR inh	NF-kB expr up
Cc1ccc(NC(=O)CCn2cnc3ccccc3c2=O)cc1Cl	1.1	-5.0	-2.0	130.8*	-6.2	1.24
CCOC(=O)CC(=O)Nc1nc2ccccc2s1	1	0.3	0.0	113.8	5.6	1.27
C#CCCCCCCC#CCN(C)C	1.1	-8.2	-6.6	101.8	nt	1.27
Cc1c(C(=O)NC2=NCCS2)oc2ccccc12	0.5	51.0*	106.1	136.8*	-0.2	7.58*
Cc1cccc(NC(=S)N/N=C/c2c[nH]c3ccccc23)c1	0.7	27.0	-86.5	131.7*	6.5	1.87
Cc1cccc2sc(NNC(=O)c3ccc4c(c3)OCCO4)nc12	1.1	-7.3	16.6	106.1	nt	1.49
COc1ccc(C2CC(C)(c3ccc(OC)cc3OC)Nc3ccccc3N2)c(OC)c1 (centres undefined)	1	-4.6	32.6	86.8	-1.2	0.66
CCCCc1ccc(-c2ccc(Br)cc2O)nc1	0.6	42.0	28.7	139.9*	4.8	5.51*
CN1CCN(C(=O)C2CC(c3ccc(F)cc3)=NO2)CC1 (centres undefined)	1	-2.6	9.3	109.3	-10.4	1.18
COc1cccc(-c2nc(-c3ccc4c(c3)NC(=O)CO4)cs2)c1	1	0.9	52.4	142.0*	9.9	1.61
O=Cc1c(-c2ccc(F)cc2)nc2ccccn12	1	3.0	8.8	101.4	6.7	0.93
COC(=O)[C@@H]1CC[C@H](C)[C@@H](c2ccc(C)cc2)N1C(=O)c1ccc(/C=N/OCC[C@@H]2C=C[C@H](OC(C)=O)[C@@H](COC(C)=O)O2)cc1	1	-2.3	7.6	103.9	nt	0.88
C[C@@H]1NC(=O)[C@H](CCCN=C(N)N)NC(=O)c2cc([N+](=O)[O-])cc(I)c2OCC[C@@H](C(=O)NC(CC(=O)O)C(N)=O)NC1=O (some centres undefined)	1	-3.1	-1.1	97.7	nt	1.15
O=C(CSc1nc2ccccc2[nH]1)N1CCCCC1	0.9	6.1	44.2	130.2*	-10.4	2.23
COc1ccc(CCC(=O)N2CCc3ccccc32)cc1	0.8	23.2	37.4	132.7*	1.7	2.16
O=C(N/N=C/c1c[nH]c2ccccc12)c1[nH]c2ccc(Br)cc2c1-c1ccccc1	1	-1.8	-91.9	108.7	-0.7	3.65*
Clc1cccc(Cl)c1CSc1cc2c(nn1)-c1ccccc1CC2	1	-2.2	-4.5	109.8	-0.3	1.28
N#C/C(=C\c1c(N2CCCCC2)nc2ccccn2c1=O)S(=O)(=O)c1ccccc1	nt	nt	nt	nt	5.4	nt
O=C(O)c1cccc(N/N=C/c2cccnc2)c1	1	1.5	87.0	62.9	8.6	2.44
CC(C)NC(=O)c1cc(-c2ccc(Br)cc2)on1	0.9	13.3	114.6	149.6*	-2.0	4.94*
CC1=NN(c2ccccc2)C(=O)/C1=C/c1cn(C)c2ccccc12	nt	nt	nt	nt	12.8	nt
C=CCN=c1scc(-c2ccc(F)cc2)n1/N=C/c1ccccn1	1	-1.1	46.5	119.6	8.3	3.33*
Nc1[nH]c(N=NC(=O)c2ccccc2O)c2ccccc12	0.1	85.4*	65.8	103.5	nt	2.29
Cc1ccc(N(CN2C(=O)C3C4CCC(C4)C3C2=O)C(=O)c2ccco2)cc1 (centres undefined)	nt	nt	nt	nt	2.7	nt
O=S(=O)(Cc1cc(-c2ccc(Cl)cc2)no1)c1ccccc1	1	2.2	44.2	135.0*	18.0	2.14
O=C(N/N=C\c1ccncc1)c1ccccc1O	0.3	68.8*	0.9	101.2	3.2	1.9
Cc1nnc(SCC(=O)c2cc(C)n(C3CC3)c2C)s1	0.9	14.2	65.0	135.5*	11.4	2.65
N#Cc1ccccc1S(=O)(=O)N1CCN(c2cnccn2)CC1	1	-4.9	1.5	100.2	1.3	1.34
Cc1occc1C(=O)NNC(=S)Nc1ccccc1C(F)(F)F	1	-3.3	108.2	132.9*	-4.2	0.95
